Results from paper PMC5715471 (ACS chemical neuroscience, 2017).

Key:
D3 = D3 (Homo sapiens, UniProt P35462); assay: PDSP radioligand binding, D3; details: 10 μM
A7 [1] = biological target: A7 (Rattus norvegicus, UniProt Q05941); assay: PDSP radioligand binding, A7 sourced from rodent brain; details: 10 μM
NMDA = assay: PDSP radioligand binding, NMDA
MOR = MOR (Homo sapiens, UniProt P35372); assay: PDSP radioligand binding, MOR; details: 10 μM
5HT5a = 5HT5a (Homo sapiens, UniProt P47898); assay: PDSP radioligand binding, 5HT5a; details: 10 μM
A3B4 = A3B4 (Rattus norvegicus, UniProt P04757+P12392); assay: PDSP radioligand binding, A3B4; details: 10 μM
GabaA = assay: PDSP radioligand binding, GabaA; details: 10 μM
Alpha1c = assay: PDSP radioligand binding, Alpha1c; details: 10 μM
5HT1D = 5HT1D (Homo sapiens, UniProt P28221); assay: PDSP radioligand binding, 5HT1D; details: 10 μM
V1B = V1B (Homo sapiens, UniProt P47901); assay: PDSP radioligand binding, V1B
calcium channel = assay: PDSP radioligand binding, calcium channel
D2 = D2 (Homo sapiens, UniProt P14416); assay: PDSP radioligand binding, D2; details: 10 μM
Sequence of D2 (P14416 whole entry): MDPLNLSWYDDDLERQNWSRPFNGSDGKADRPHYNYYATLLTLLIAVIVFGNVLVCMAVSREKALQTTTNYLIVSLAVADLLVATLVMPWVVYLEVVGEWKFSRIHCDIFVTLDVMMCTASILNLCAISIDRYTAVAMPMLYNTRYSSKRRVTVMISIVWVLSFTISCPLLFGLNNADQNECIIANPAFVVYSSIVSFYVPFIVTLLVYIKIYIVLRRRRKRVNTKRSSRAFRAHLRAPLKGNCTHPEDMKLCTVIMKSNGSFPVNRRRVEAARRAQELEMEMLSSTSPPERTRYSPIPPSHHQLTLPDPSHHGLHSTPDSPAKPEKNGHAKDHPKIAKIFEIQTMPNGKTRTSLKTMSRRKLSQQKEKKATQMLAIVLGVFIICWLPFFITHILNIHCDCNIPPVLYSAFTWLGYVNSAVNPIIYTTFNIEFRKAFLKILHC

V1A = V1A (Homo sapiens, UniProt P37288); assay: PDSP radioligand binding, V1A
Beta3 = Beta3 (Homo sapiens, UniProt P13945); assay: PDSP radioligand binding, Beta3; details: 10 μM
AMPA = assay: PDSP radioligand binding, AMPA
5HT1A = 5HT1A (Homo sapiens, UniProt P08908); assay: PDSP radioligand binding, 5HT1A; details: 10 μM
5HT2B = 5HT2B (Homo sapiens, UniProt P41595); assay: PDSP radioligand binding, 5HT2B; details: 10 μM
A7 [2] = assay: PDSP radioligand binding, A7; details: 10 μM
A2B2 = A2B2 (Rattus norvegicus, UniProt P12389+P12390); assay: PDSP radioligand binding, A2B2; details: 10 μM
Sequence of A2B2 (P12389 28-511): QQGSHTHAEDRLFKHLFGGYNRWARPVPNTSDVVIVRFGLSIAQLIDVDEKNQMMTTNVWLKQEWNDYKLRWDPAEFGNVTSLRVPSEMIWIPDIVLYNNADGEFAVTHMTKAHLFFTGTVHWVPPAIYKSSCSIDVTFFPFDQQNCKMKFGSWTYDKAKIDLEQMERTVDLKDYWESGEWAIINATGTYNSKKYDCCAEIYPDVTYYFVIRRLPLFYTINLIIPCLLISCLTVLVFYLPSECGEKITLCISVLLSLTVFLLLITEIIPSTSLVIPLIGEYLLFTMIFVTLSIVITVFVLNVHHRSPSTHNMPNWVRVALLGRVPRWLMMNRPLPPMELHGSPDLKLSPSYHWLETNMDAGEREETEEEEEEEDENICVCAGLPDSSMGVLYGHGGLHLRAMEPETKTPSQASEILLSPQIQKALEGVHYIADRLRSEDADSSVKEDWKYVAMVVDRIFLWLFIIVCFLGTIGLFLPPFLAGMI
Sequence of A2B2 (P12390 25-500): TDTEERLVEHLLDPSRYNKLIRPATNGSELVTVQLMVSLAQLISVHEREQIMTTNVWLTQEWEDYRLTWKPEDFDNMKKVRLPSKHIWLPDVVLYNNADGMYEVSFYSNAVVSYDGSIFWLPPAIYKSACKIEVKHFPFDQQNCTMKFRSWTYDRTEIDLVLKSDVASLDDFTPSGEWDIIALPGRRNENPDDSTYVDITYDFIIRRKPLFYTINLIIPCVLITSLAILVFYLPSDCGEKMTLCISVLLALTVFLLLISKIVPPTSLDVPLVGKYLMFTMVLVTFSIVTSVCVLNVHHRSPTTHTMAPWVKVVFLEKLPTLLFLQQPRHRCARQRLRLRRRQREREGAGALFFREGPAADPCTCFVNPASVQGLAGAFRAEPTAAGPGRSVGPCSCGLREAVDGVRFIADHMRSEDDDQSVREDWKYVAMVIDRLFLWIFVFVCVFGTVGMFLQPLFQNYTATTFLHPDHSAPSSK

A3B2 = A3B2 (Rattus norvegicus, UniProt P04757+P12390); assay: PDSP radioligand binding, A3B2; details: 10 μM
A4B2 = A4B2 (Rattus norvegicus, UniProt P09483+P12390); assay: PDSP radioligand binding, A4B2; details: 10 μM
σ2R/Tmem97 = biological target: T1, σ2R/Tmem97 (Rattus norvegicus, UniProt Q5U3Y7); assay: Sigma 2 receptor competition binding with [3H]-ditolylguanidine; details: σ2R from rat PC12 cells
T1 sequence (Q5U3Y7 1-176): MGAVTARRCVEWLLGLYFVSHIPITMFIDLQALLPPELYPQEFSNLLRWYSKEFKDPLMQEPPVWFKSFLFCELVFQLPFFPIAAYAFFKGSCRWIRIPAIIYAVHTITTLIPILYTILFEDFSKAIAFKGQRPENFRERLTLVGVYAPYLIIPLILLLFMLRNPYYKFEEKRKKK

D1 = D1 (Homo sapiens, UniProt P21728); assay: PDSP radioligand binding, D1; details: 10 μM
DOR = DOR (Homo sapiens, UniProt P41143); assay: PDSP radioligand binding, DOR; details: 10 μM
Beta1 = Beta1 (Homo sapiens, UniProt P08588); assay: PDSP radioligand binding, Beta1; details: 10 μM
Sequence of Beta1 (P08588 whole entry): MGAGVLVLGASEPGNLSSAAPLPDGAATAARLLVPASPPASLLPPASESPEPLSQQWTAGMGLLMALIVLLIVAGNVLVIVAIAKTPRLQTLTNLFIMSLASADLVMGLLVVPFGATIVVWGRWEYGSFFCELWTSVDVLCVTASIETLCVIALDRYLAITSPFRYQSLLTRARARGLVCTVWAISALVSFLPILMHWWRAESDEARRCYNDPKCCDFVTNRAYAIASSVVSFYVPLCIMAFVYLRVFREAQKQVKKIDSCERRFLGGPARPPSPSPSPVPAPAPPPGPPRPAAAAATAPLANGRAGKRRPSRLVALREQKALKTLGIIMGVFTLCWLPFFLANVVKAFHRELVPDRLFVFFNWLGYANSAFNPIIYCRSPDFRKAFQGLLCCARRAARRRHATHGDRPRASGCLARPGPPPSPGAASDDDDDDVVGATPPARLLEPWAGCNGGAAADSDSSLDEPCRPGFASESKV

M4 = M4 (Homo sapiens, UniProt P08173); assay: PDSP radioligand binding, M4; details: 10 μM
5HT3 = 5HT3 (Homo sapiens, UniProt P46098); assay: PDSP radioligand binding, 5HT3; details: 10 μM
A4B4 = A4B4 (Rattus norvegicus, UniProt P09483+P12392); assay: PDSP radioligand binding, A4B4; details: 10 μM
V2 = V2 (Homo sapiens, UniProt P30518); assay: PDSP radioligand binding, V2
BZP rat brain = assay: PDSP radioligand binding, BZP rat brain; details: 10 μM
5HT7 = 5HT7 (Homo sapiens, UniProt P34969); assay: PDSP radioligand binding, 5HT7; details: 10 μM
Sequence of 5HT7 (P34969 whole entry): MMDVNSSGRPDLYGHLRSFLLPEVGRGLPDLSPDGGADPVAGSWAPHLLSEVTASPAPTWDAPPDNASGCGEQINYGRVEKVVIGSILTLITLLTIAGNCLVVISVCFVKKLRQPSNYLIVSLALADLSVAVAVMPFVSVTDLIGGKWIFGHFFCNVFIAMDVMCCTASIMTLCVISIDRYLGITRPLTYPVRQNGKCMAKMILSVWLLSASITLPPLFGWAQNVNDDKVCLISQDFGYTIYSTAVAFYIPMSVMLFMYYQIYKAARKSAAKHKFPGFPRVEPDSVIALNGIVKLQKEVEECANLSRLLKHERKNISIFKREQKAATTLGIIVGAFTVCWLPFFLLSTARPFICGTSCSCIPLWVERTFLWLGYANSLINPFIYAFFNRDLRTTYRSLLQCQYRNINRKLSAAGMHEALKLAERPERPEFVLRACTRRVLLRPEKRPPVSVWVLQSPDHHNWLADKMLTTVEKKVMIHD

5HT1B = 5HT1B (Homo sapiens, UniProt P28222); assay: PDSP radioligand binding, 5HT1B; details: 10 μM
D4 = D4 (Homo sapiens, UniProt P21917); assay: PDSP radioligand binding, D4; details: 10 μM
Sequence of D4 (P21917 whole entry): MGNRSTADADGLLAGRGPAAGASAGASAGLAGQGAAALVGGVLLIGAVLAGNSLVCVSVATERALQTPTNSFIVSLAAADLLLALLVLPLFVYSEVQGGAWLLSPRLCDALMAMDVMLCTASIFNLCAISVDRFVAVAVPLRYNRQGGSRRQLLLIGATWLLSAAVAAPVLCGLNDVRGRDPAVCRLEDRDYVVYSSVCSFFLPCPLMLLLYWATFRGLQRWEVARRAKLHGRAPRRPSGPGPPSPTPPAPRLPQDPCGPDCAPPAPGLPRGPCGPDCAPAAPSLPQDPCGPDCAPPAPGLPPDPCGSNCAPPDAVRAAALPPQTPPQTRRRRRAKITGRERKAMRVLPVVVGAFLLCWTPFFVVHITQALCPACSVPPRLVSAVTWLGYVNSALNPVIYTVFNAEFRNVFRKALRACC

M3 = M3 (Homo sapiens, UniProt P20309); assay: PDSP radioligand binding, M3; details: 10 μM
NET = NET (Homo sapiens, UniProt P23975); assay: PDSP radioligand binding, NET
Sequence of NET (P23975 whole entry): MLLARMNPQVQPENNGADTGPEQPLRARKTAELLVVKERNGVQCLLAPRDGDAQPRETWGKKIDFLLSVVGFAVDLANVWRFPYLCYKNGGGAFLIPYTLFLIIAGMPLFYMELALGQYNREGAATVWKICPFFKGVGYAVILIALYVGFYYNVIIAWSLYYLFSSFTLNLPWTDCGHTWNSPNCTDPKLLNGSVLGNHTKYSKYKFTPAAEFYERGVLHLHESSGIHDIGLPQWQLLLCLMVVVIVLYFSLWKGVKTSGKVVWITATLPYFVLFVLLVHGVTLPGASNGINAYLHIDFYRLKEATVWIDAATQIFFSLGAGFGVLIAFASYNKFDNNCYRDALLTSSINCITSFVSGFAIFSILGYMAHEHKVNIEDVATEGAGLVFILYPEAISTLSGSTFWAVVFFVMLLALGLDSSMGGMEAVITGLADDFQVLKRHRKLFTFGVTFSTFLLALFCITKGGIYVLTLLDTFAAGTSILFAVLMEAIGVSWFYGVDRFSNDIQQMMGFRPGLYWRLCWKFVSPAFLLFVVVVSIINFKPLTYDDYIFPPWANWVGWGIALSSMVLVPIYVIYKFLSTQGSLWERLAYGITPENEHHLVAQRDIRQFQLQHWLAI

Beta2 = Beta2 (Homo sapiens, UniProt P07550); assay: PDSP radioligand binding, Beta2; details: 10 μM
H3 = H3 (Homo sapiens, UniProt Q9Y5N1); assay: PDSP radioligand binding, H3; details: 10 μM
M5 = M5 (Homo sapiens, UniProt P08912); assay: PDSP radioligand binding, M5; details: 10 μM
Sequence of M5 (P08912 whole entry): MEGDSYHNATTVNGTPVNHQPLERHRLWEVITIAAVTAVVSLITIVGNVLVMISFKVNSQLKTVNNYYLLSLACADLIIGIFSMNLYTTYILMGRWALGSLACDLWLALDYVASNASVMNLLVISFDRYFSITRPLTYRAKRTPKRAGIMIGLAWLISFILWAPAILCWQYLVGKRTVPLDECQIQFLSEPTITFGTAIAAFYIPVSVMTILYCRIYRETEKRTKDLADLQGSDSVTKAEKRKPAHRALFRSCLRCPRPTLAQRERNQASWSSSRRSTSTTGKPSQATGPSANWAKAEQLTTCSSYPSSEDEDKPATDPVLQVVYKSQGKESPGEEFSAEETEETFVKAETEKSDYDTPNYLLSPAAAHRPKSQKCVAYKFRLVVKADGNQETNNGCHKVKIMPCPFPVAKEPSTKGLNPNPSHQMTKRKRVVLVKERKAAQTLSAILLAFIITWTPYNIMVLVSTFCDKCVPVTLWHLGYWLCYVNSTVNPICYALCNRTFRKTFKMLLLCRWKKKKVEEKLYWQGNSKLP

SNI mice = assay: Rotorod test of motor performance; assay type: in vivo, mouse; details: IV 10 mg/kg, 48 h after injection, third trial
Summary of the method: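 SNI mice given IV vehicle or test compound 10 mg/kg in sterile saline, tested 48 h later. Automated rotorod accelerating to 40 rpm over 200 s. Two training runs; latency to fall recorded on third trial. n = 6 per group; two-tailed t test.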

KOR = KOR (Homo sapiens, UniProt P41145); assay: PDSP radioligand binding, KOR
SERT = SERT (Homo sapiens, UniProt P31645); assay: PDSP radioligand binding, SERT; details: 10 μM
A2B4 = A2B4 (Rattus norvegicus, UniProt P12389+P12392); assay: PDSP radioligand binding, A2B4; details: 10 μM
Sequence of A2B4 (P12389 28-511): as the sequence (P12389 28-511) above
Sequence of A2B4 (P12392 21-495): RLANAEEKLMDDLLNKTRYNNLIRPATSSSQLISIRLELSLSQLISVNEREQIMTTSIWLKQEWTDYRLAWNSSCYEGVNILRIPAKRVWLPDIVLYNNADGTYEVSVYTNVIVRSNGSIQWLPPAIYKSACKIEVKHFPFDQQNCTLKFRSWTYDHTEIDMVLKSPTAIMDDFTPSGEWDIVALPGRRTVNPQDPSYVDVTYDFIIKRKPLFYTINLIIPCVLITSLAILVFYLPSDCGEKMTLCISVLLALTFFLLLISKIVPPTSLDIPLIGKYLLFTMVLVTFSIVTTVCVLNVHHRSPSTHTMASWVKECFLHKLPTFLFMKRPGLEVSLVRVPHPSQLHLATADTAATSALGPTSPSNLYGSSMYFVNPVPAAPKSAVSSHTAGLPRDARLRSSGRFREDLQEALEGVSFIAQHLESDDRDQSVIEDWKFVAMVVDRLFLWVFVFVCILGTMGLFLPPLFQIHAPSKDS

5HT1e = 5HT1e (Homo sapiens, UniProt P28566); assay: PDSP radioligand binding, 5HT1e; details: 10 μM
M2 = M2 (Homo sapiens, UniProt P08172); assay: PDSP radioligand binding, M2; details: 10 μM

Sequence of MOR (P35372 whole entry): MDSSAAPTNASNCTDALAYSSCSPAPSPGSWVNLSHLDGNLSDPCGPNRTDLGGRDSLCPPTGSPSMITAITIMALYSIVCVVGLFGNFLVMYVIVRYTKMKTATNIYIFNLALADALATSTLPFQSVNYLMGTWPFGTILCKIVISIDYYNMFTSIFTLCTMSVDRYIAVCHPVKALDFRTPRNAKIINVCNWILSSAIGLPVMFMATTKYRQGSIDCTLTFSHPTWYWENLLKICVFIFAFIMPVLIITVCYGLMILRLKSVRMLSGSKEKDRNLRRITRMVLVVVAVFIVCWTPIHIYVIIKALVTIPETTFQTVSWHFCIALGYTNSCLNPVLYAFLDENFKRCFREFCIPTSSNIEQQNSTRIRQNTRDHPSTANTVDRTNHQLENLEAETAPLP

Structure (SMILES): OCCCN1CCCC2CC1c1cc(-c3ccc(C(F)(F)F)cc3)ccc12 (racemic) [UKH-1114, (±)-9-(4-(Trifluoromethyl)phenyl)-3,4,5,6-tetrahydro-1,6-methanobenzo[c]azocin-2(1H)-yl)propan-1-ol]
- inhibition of radioligand binding (Ki column, footnote a) (D3): ^a (<50% inhibition of radioligand binding at 10 μM)
- inhibition of radioligand binding (Ki column, footnote a) (A7 [1]): ^a (<50% inhibition of radioligand binding at 10 μM)
- Ki (NMDA): 6.72 µM
- inhibition of radioligand binding (Ki column, footnote a) (MOR): ^a (<50% inhibition of radioligand binding at 10 μM)
- inhibition of radioligand binding (Ki column, footnote a) (5HT5a): ^a (<50% inhibition of radioligand binding at 10 μM)
- inhibition of radioligand binding (Ki column, footnote a) (A3B4): ^a (<50% inhibition of radioligand binding at 10 μM)
- inhibition of radioligand binding (Ki column, footnote a) (GabaA): ^a (<50% inhibition of radioligand binding at 10 μM)
- inhibition of radioligand binding (Ki column, footnote a) (Alpha1c): ^a (<50% inhibition of radioligand binding at 10 μM)
- inhibition of radioligand binding (Ki column, footnote a) (5HT1D): ^a (<50% inhibition of radioligand binding at 10 μM)
- Ki (V1B): > 10 µM
- Ki (calcium channel): > 10 µM
- inhibition of radioligand binding (Ki column, footnote a) (D2): ^a (<50% inhibition of radioligand binding at 10 μM)
- Ki (V1A): > 10 µM
- inhibition of radioligand binding (Ki column, footnote a) (Beta3): ^a (<50% inhibition of radioligand binding at 10 μM)
- Ki (AMPA): > 10 µM
- inhibition of radioligand binding (Ki column, footnote a) (5HT1A): ^a (<50% inhibition of radioligand binding at 10 μM)
- inhibition of radioligand binding (Ki column, footnote a) (5HT2B): ^a (<50% inhibition of radioligand binding at 10 μM)
- inhibition of radioligand binding (Ki column, footnote a) (A7 [2]): ^a (<50% inhibition of radioligand binding at 10 μM)
- inhibition of radioligand binding (Ki column, footnote a) (A2B2): ^a (<50% inhibition of radioligand binding at 10 μM)
- inhibition of radioligand binding (Ki column, footnote a) (A3B2): ^a (<50% inhibition of radioligand binding at 10 μM)
- inhibition of radioligand binding (Ki column, footnote a) (A4B2): ^a (<50% inhibition of radioligand binding at 10 μM)
- affinity at σ2R/Tmem97 (in words) (σ2R/Tmem97): high affinity
- inhibition of radioligand binding (Ki column, footnote a) (D1): ^a (<50% inhibition of radioligand binding at 10 μM)
- inhibition of radioligand binding (Ki column, footnote a) (DOR): ^a (<50% inhibition of radioligand binding at 10 μM)
- inhibition of radioligand binding (Ki column, footnote a) (Beta1): ^a (<50% inhibition of radioligand binding at 10 μM)
- inhibition of radioligand binding (Ki column, footnote a) (M4): ^a (<50% inhibition of radioligand binding at 10 μM)
- inhibition of radioligand binding (Ki column, footnote a) (5HT3): ^a (<50% inhibition of radioligand binding at 10 μM)
- inhibition of radioligand binding (Ki column, footnote a) (A4B4): ^a (<50% inhibition of radioligand binding at 10 μM)
- Ki (V2): > 10 µM
- inhibition of radioligand binding (Ki column, footnote a) (BZP rat brain): ^a (<50% inhibition of radioligand binding at 10 μM)
- inhibition of radioligand binding (Ki column, footnote a) (5HT7): ^a (<50% inhibition of radioligand binding at 10 μM)
- inhibition of radioligand binding (Ki column, footnote a) (5HT1B): ^a (<50% inhibition of radioligand binding at 10 μM)
- inhibition of radioligand binding (Ki column, footnote a) (D4): ^a (<50% inhibition of radioligand binding at 10 μM)
- inhibition of radioligand binding (Ki column, footnote a) (M3): ^a (<50% inhibition of radioligand binding at 10 μM)
- Ki (NET): 1.05 µM
- inhibition of radioligand binding (Ki column, footnote a) (Beta2): ^a (<50% inhibition of radioligand binding at 10 μM)
- inhibition of radioligand binding (Ki column, footnote a) (H3): ^a (<50% inhibition of radioligand binding at 10 μM)
- inhibition of radioligand binding (Ki column, footnote a) (M5): ^a (<50% inhibition of radioligand binding at 10 μM)
- effect on motor performance (latency to fall, rotorod) (SNI mice): no effect
- Ki (KOR): 1.38 µM
- inhibition of radioligand binding (Ki column, footnote a) (SERT): ^a (<50% inhibition of radioligand binding at 10 μM)
- inhibition of radioligand binding (Ki column, footnote a) (A2B4): ^a (<50% inhibition of radioligand binding at 10 μM)
- inhibition of radioligand binding (Ki column, footnote a) (5HT1e): ^a (<50% inhibition of radioligand binding at 10 μM)
- inhibition of radioligand binding (Ki column, footnote a) (M2): ^a (<50% inhibition of radioligand binding at 10 μM)
